What all share (format): cell-based
Conditions in all cases: human

The test system of data set [1] is TCC-SUP. The data set can be described thus: Cytotoxicity of compound in dark was determined at 1 uM in TCC-SUP transitional bladder cancer cells; No statistically significant cytotoxicity.
Data set [2] relates to TCC-SUP. The data set can be described thus: Cytotoxicity of compound in light was determined at 1 uM in TCC-SUP transitional bladder cancer cells; Marked light-induced toxicity.
The test system of data set [3] is TCC-SUP. The data set is described as follows: Cytotoxicity of compound was determined from treated to that of control TCC-SUP cells. The method, boiled down:
(§1)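 Kinetic (multiple-point) chemosensitivity assay: TCC-SUP cells (passage 56) seeded in microplates, drug added after 48 h at 1, 5 and 10 µM from 10 mM stocks, 0.1% (v/v) final solvent. Medium left unchanged; growth followed by absorbance at 578 nm up to 144 h. T/C corr. = (T−C0)/(C−C0)×100; cytocidal effect = (C0−T)/C0×100 when T<C0.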

The test system of data set [4] is TCC-SUP. The data set is described as follows: Cytotoxicity of compound in dark was determined at 10 uM in TCC-SUP transitional bladder cancer cells; No statistically significant cytotoxicity.
For data set [5], the system named is TCC-SUP. The data set can be described thus: Photoxicity of compound in light was determined at 1 uM in TCC-SUP transitional bladder cancer cells; Marked light-induced toxicity.
For data set [6], the system named is TCC-SUP. The data set can be described thus: Cytotoxicity of compound in dark was determined at 5 uM in TCC-SUP transitional bladder cancer cells; No statistically significant cytotoxicity.
Data set [7] has as its system TCC-SUP. The data set is described as follows: Cytotoxicity of compound was determined from treated to that of control on the proliferation of TCC-SUP cells at 1 uM. The method, boiled down:
as §1

Data set [8] concerns TCC-SUP. The data set is described as follows: Cytocidal of compound was determined from 10 uM in TCC-SUP cells incubated for 144 hr. The method, boiled down: as §1
Data set [9] relates to TCC-SUP. The data set can be described thus: Cytotoxicity of compound was determined from treated to that of control on the proliferation of TCC-SUP cells at 5 uM. The procedure, abridged: as §1

For the compound `COCCOCCOc1ccc(-c2c3nc(c(-c4ccc(OCCOCCOC)cc4)c4ccc([nH]4)c(-c4ccc(OC(C(=O)O)C(=O)O)cc4)c4nc(c(-c5ccc(OCCOCCOC)cc5)c5ccc2[nH]5)C=C4)C=C3)cc1`, the Cytotoxicity entry in data set [1] was “No effect”; in data set [2], “Marked light-induced toxicity”. The compound also displayed a T/C corr in [3] of 37%.
Regarding `COCCOCCOCCOCCOCCOCCOCCOCCOCCOCCOCCOCCOCCOCCOCCOCCOCCOc1ccc(-c2c3nc(c(-c4ccc(OCCOCCOCCOCCOCCOCCOCCOCCOCCOCCOCCOCCOCCOCCOCCOCCOCCOC)cc4)c4ccc([nH]4)c(-c4ccc(OC(C(=O)O)C(=O)O)cc4)c4nc(c(-c5ccc(OCCOCCOCCOCCOCCOCCOCCOCCOCCOCCOCCOCCOCCOCCOCCOCCOCCOC)cc5)c5ccc2[nH]5)C=C4)C=C3)cc1`, the Cytotoxicity result in data set [4] is reported as “No effect”.
With `COCCOCCOCCOc1ccc(-c2c3nc(c(-c4ccc(OCCOCCOCCOC)cc4)c4ccc([nH]4)c(-c4ccc(OC(C(=O)O)C(=O)O)cc4)c4nc(c(-c5ccc(OCCOCCOCCOC)cc5)c5ccc2[nH]5)C=C4)C=C3)cc1`, the Cytotoxicity entry in [5] is on record as “Marked light-induced toxicity”; in [6], “No effect”. Further, the T/C corr in [3] is reported as 37%.
Consider “Diammine[2-(4-{10,15,20-tris[4-(1,4,7,10-tetraoxaundecyl)phenyl]porphyrin-5-yl}phenoxy)malonato]platinum-(II)”, for which the T/C corr is 26.2% in data set [7] and 2.8% in data set [9]. In data set [8], this compound returned a Cytocidal effect of 17.1%.

The values are drawn from ChEMBL document CHEMBL1135613, “Soluble tetraarylporphyrin-platinum conjugates as cytotoxic and phototoxic antitumor agents” (J Med Chem, 2002).
